# Tn7 DDE FP: DD(E)-Tn7 binding inhibition, primary FP screen; FP displacement of FITC-Tn7 peptide from fibrin DD(E); 0% = median of compound wells per plate; inhibition, % at 8.3 µM; 0.13% of 370,000 active;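 active = inhibition above the mean of compounds falling within the control limits plus 3 SD of them, cut at about 14% in these data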;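 also: 0% = plate median of compound wells and 100% = 10 µM Aha-Tn7 peptide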
#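 Assay system: Fibrin-DD(E) protein isolated from polymerized human fibrin clots; read-out basis: percent inhibition; medium: Tris/NaCl/CaCl2 buffer, pH 7.8; signal: FP measurement; incubation: 10 min plus 3 h, room temperature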
# KLK7 zymogen act: activates the human kallikrein-7 zymogen. purified proKLK7, EDANS-DABCYL substrate fluorescence; 100% is mature enzyme control, 0% vehicle. AID 652039. 0.9% of 370,000 active. P49862. activation, % at 7 µM;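 active = activation above the mean of all tested compounds plus 3 SD, computed per campaign excluding outliers beyond control limits, cut at about 13% in these data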
# Tn6 DDE FP: inhibitors of Tn6 peptide binding to human fibrin DD(E); Fibrin DD(E) TRITC-Tn6 fluorescence polarization displacement; P02675; inhibition, % at 8.3 µM; 0.21% of 370,000 active; AID 720509;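 active = inhibition above a per-campaign cutoff: mean of compounds within control limits plus 3 SD, cut at about 15% in these data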;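 also: 0% = median of all compound wells on the plate and 100% = blocking peptide control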
# CRFBP-R2 agonist: agonists of human CRF-binding protein/CRF-R2 receptor complex; HEK293 CRF-R2/CRF-BP, calcium dye fluorescence (FLIPR); percent of saturating CRF peptide response; activation, % at 13.2 µM; 0.46% of 350,000 active;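 active = activation of at least 50%, plus an integration ratio under a set limit after plate pattern correction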;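 also: plate controls were neutral control wells without compound for no effect and CRF at EC100 for full effect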
# CRFBP-R2 block: blocks CRF-induced signaling of the CRF-BP/CRF-R2 complex. HEK293 CRF-R2/CRF-BP, CRF-induced calcium fluorescence. inhibition, % at 11.8 µM. 0.59% of 350,000 active;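 active = inhibition of the ligand-induced calcium signal above about 50% at the single tested concentration, limit read from the data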
# CendR NRP1 mod: modulators of CendR peptide binding to human neuropilin-1. O14786. FAM-RPARPAR peptide binding to NRP-1, fluorescence polarization. inhibition, % at 25 µM. 0.85% of 360,000 active. AID 602438;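 active = inhibition or corrected inhibition above about 18%, plus a signal ratio from 0.5 to 1.5, limit read from the data, passing the limit was not always enough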
# Target sequence (O14786 whole entry, looked up): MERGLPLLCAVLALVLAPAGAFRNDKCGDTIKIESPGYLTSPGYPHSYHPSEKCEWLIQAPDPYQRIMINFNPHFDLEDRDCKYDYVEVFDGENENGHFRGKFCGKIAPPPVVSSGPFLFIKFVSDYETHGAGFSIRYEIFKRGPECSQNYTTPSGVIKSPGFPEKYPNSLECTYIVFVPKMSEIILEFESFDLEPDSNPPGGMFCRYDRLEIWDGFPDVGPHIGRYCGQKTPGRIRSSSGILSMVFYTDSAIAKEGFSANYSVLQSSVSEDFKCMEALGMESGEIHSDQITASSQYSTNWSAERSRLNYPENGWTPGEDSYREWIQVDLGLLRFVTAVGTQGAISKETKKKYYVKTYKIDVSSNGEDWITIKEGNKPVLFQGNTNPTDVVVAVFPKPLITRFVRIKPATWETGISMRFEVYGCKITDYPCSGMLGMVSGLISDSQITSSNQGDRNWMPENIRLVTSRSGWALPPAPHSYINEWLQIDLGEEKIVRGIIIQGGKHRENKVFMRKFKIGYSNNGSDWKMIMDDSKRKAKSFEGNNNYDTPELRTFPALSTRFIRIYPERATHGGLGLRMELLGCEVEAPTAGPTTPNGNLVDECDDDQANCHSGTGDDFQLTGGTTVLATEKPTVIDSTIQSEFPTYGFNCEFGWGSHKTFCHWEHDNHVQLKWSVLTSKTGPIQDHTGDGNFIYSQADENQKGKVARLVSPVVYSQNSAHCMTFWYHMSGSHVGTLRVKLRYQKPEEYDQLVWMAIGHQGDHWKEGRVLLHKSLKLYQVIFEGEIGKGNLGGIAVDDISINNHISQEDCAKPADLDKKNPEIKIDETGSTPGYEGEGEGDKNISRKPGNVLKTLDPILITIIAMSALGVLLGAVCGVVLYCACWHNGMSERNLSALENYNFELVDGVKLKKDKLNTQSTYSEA
# KLK7 act conf: proKLK7 activation, confirmation. shares compounds with KLK7 zymogen act. purified proKLK7, EDANS-DABCYL substrate fluorescence; scaled: vehicle 0, mature enzyme 100. activation, % at 7 µM. 68% of 3,200 active. AID 686949;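 active = activation, as change over the incubation, above the mean of all tested compounds plus 3 SD, cut at about 13% in these data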
# EDANS-DABCYL int: fluorescence interference counter-screen for KLK7 activators. shares compounds with KLK7 zymogen act. EDANS-DABCYL substrate fluorescence interference, no enzyme, 4 h; solvent 0%, active enzyme control 100%. activation, % at 7 µM. 80% of 3,200 active;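 active = activation above the all-compound mean plus 3 SD, ignoring values outside control-based bounds, cut at about 4.8% in these data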;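 also: value is the 4 h activation minus the activation read at time zero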
# Active calls of the source: *; . = not tested or not shown. Compounds with a hit are over-represented: about 2.9% of the library has one in this group of screens.
SMILES,Tn7 DDE FP,KLK7 zymogen act,Tn6 DDE FP,CRFBP-R2 agonist,CRFBP-R2 block,CendR NRP1 mod,KLK7 act conf,EDANS-DABCYL int
N=c1c(C(=O)NCc2ccco2)cc2c(=O)n3ccccc3nc2n1CCc1ccccc1,-9,16*,3,8,6,-13,11,2
Cc1ccc(S(=O)(=O)NN2C(=O)c3ccccc3NC2c2ccccc2)cc1 (stereo not drawn),-4,17*,-1,-2,8,4,4,4.9*
CC1(C)Nc2ccccc2C(=O)N1NS(=O)(=O)c1ccccc1,-8,75*,2,-3,16,2,46*,42*
CCC(=O)OCc1cc(=O)oc2ccc3ccccc3c12,5,22*,6,-1,-1,0,-7,-19
CCCCN(CC)CCNC(=O)c1cc2c(=O)[nH]c3ccc(C)cc3c2s1,1,16*,-8,1,-3,-12,-47,-54
CSc1nc2nc(Cl)c(Cl)nc2[nH]1,4,26*,3,4,16,0,45*,46*
COCCCNC(=S)N/N=C/c1ccc(N(C)C)cc1Cl,-1,-9,3,0,8,-1,.,.
COc1cc2c(cc1NC(=O)CSc1nnc(-c3ccccc3C)n1Cc1ccco1)oc1ccccc12,1,0,0,.,.,.,.,.
CCCCN(Cc1ccccc1)c1ncnc2nc[nH]c12,.,.,.,-6,3,-17,.,.
CN1c2ccccc2C(C)(C)C12CC(c1cccc(S(=O)(=O)N3CCCC3)c1)=NO2 (stereo not drawn),6,-1,-1,1,0,1,.,.
CCNc1nc(N)c(C(=C(C#N)C#N)c2ccccc2)s1,1,33*,-8,-2,4,-2,139*,139*
CCNC(=O)COC(=O)c1cc(-c2ccco2)nc2ccccc12,-5,121*,-8,0,6,-6,17*,19*
COC(=O)c1ccccc1NC1CC(=O)N(c2c(C)cccc2C)C1=O (stereo not drawn),-3,88*,-7,1,-7,5,48*,49*
N#CCCCc1cn(-c2cccc(-c3noc4c3C(=O)N(CC(=O)N3CCOCC3)CC4)c2)nn1,-6,0,2,.,.,.,.,.
O=C(Nc1ccc2c(c1)OCO2)C(c1ccc(Cl)cc1)N1CCC2(CC1)OCCO2 (stereo not drawn),8,18*,1,0,5,-6,0,-1
CCc1cc2c(COC(=O)c3cccc(S(C)(=O)=O)c3)cc(=O)oc2cc1O,6,508*,-6,-1,6,-7,568*,559*
CCn1c2ccccc2c2cc(C=NNC(=O)c3cc(-c4ccc(OC)cc4)n[nH]3)ccc21,11,50*,10,.,.,.,-13,-32
NS(=O)(=O)c1ccc(OCCCN2CCC(C(O)(c3ccccc3)c3ccccc3)CC2)cc1,5,-1,-4,.,.,.,.,.
COc1cccc2sc3ccc(NCCC4CCCN4C)cc3c(=O)c12 (stereo not drawn),-6,0,1,7,-5,-16,.,.
CCOC(=O)c1cnc2cc3c(cn2c1=O)CCCC3,-1,13*,4,2,-7,-10,6,10*
O=C1[C@@H](C2CCCCC2)[C@@H]2c3ccccc3C=NN2[C@@H]2c3ccccc3C=NN12,0,0,-5,.,.,.,.,.
CCCCN(CC)CCCNC(=O)c1cc2c(=O)[nH]c3ccccc3c2s1,-4,15*,-1,1,-13,6,9,6.2*
CCN(CC(=O)Nc1ccc(OC)c(OC)c1)S(=O)(=O)c1ccc(C)cc1,1,0,-5,-1,18,-2,.,.
COC(=O)[C@]12C[C@H](CC(=O)NCCCCc3ccccc3)C(=O)N(Cc3ccc(Cl)cc3Cl)C1=C[C@H](COCc1ccccc1)O[C@@H]2C,2,0,3,.,.,.,.,.
COC(=O)COc1ccc(-c2ccc(F)cc2)cc1C=O,-5,13*,10,1,3,12,-26,-30
SMILES,Tn7 DDE FP,KLK7 zymogen act,Tn6 DDE FP,CRFBP-R2 agonist,CRFBP-R2 block,CendR NRP1 mod,KLK7 act conf,EDANS-DABCYL int
COc1cccc2cc(-c3nc4ccccc4[nH]3)c(=O)oc12,-3,-32,3,-1,0,-6,.,.
Cc1cc2c3c(ccc(C)c3n1)N=CN2c1ccccc1,5,62*,-7,1,-12,7,8,4.8*
CN(C)CCNc1ccc2ncn3c4ccc(O)cc4c(=O)c1c23,8,72*,-4,75*,-60,140,57*,50*
CN(C)C(=O)NCCCC#Cc1ccccc1,2,0,-3,.,.,.,.,.
Cc1ccccc1NC(=O)OC1CC2CC1[C@H]1CCCCN1[C@H]2Cc1ccccc1 (stereo partly drawn),9,-1,4,.,.,.,.,.
C[C@@H]1C(c2ccccc2)=NN(c2ccccc2)[C@H]1C(=O)N1CCOC1=O,-2,243*,7,-3,-5,-2,223*,217*
Cn1c(C(=O)NCc2ccccn2)cc2c(=O)n3ccccc3nc21,-5,53*,2,0,-6,-3,66*,67*
CCN(CC(=O)NCc1ccc(F)cc1)C(=O)COc1ccccc1[N+](=O)[O-],0,31*,-2,-1,11,-2,-1,0
CNC(=O)CN(c1cc([N+](=O)[O-])ccc1OC)S(C)(=O)=O,4,0,3,-4,19,13,.,.
COCCCNc1oc(/C=C/c2ccccc2)nc1C#N,-1,44*,-1,-1,0,-5,57*,61*
CCN1C(=O)/C(=C/C=C2/Sc3ccccc3N2CCO)SC1=S,1,0,-9,15,-17,-124,.,.
CCOC(=O)c1cc2c(=O)n3ccccc3nc2n(CCOC)c1=NC(=O)c1c(-c2c(F)cccc2Cl)noc1C,10,0,-1,7,16,-24,.,.
O=C(c1c(F)cccc1F)N1CCC(Oc2cccnc2)CC1,6,0,4,.,.,.,.,.
CC1CCCCN1C(=O)c1cc2c(=O)n3ccccc3nc2s1 (stereo not drawn),-2,32*,-1,0,-2,2,40*,40*
